In brackets after ≈: the same amount, converted by molar mass.
Tests used:
Assay type in all cases: functional, cell-based
A549 = assay: Anticancer activity against human A549 cells assessed as growth inhibition after 48 hrs by MTT assay; conditions: A549, 48 h
In short: (§1)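 Standard MTT assay on cells incubated with compound for 48 h, with 5-fluorouracil as the positive control. Results are reported as IC50.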

HeLa = assay: Anticancer activity against human HeLa cells assessed as growth inhibition after 48 hrs by MTT assay; in short: as §1
[1] = Anticancer activity against human HCT116 cells assessed as growth inhibition after 48 hrs by MTT assay; conditions: HCT-116, 48 h; in short: as §1
[2] = Anticancer activity against mouse LL/2 cells assessed as growth inhibition after 48 hrs by MTT assay; conditions: Lewis lung carcinoma; in short: as §1
MCF7 = assay: Anticancer activity against human MCF7 cells assessed as growth inhibition after 48 hrs by MTT assay; conditions: MCF7, 48 h; in short: as §1

CC(C)NC(=O)c1cccc2c1NC(=O)C(C(C)(C)C(=O)NCc1ccccc1)C(=O)N2 (centres undefined)
IC50 (A549): > 100 µg/mL

Cc1ccc(CNC(=O)c2cccc3c2NC(=O)C(C(C)(C)C(=O)NCc2ccccc2)C(=O)N3)cc1 (centres undefined)
IC50 (A549): > 100 µg/mL

CC(C)(C(=O)NCc1ccccc1)C1C(=O)Nc2cccc(C(=O)Nc3ccc(F)cc3F)c2NC1=O (centres undefined)
IC50 (A549): > 100 µg/mL

CC(C)(C(=O)NCc1ccccc1)C1C(=O)Nc2cccc(C(=O)Nc3cccc(C(F)(F)F)c3)c2NC1=O (centres undefined)
IC50 (HeLa): 42 µg/mL (≈ 78 µM)
IC50 (A549): 27.8 µg/mL (≈ 51.6 µM)
IC50 [1]: 20.5 µg/mL (≈ 38.1 µM)
IC50 [2]: 17.6 µg/mL (≈ 32.7 µM)
IC50 (MCF7): 10 µg/mL (≈ 18.6 µM)

CC(C)(C)NC(=O)c1cccc2c1NC(=O)C(C(C)(C)C(=O)NCc1ccccc1)C(=O)N2 (centres undefined)
IC50 (A549): > 100 µg/mL

CC(C)(C(=O)NCc1ccccc1)C1C(=O)Nc2cccc(C(=O)Nc3ccc(C(F)(F)F)cc3)c2NC1=O (centres undefined)
IC50 (A549): > 100 µg/mL

CC(C)(C(=O)NCc1ccccc1)C1C(=O)Nc2cccc(C(=O)NCc3cccc(C(F)(F)F)c3)c2NC1=O (centres undefined)
IC50 (HeLa): 8.1 µg/mL (≈ 14.7 µM)
IC50 (A549): 80.5 µg/mL (≈ 146 µM)
IC50 [1]: 46.1 µg/mL (≈ 83.4 µM)
IC50 [2]: 30.5 µg/mL (≈ 55.2 µM)
IC50 (MCF7): 36.1 µg/mL (≈ 65.3 µM)

CC(C)(C(=O)NCc1ccccc1)C1C(=O)Nc2cccc(C(=O)NC3CC3)c2NC1=O (centres undefined)
IC50 (A549): > 100 µg/mL

O=c1[nH]cc(F)c(=O)[nH]1 [FLUOROURACIL]
IC50 (HeLa): 5.7 µg/mL (≈ 43.8 µM)
IC50 [1]: 4.8 µg/mL (≈ 36.9 µM)
IC50 [2]: 2.9 µg/mL (≈ 22.3 µM)
IC50 (MCF7): 12.1 µg/mL (≈ 93 µM)

CC(C)(C(=O)NCc1ccccc1)C1C(=O)Nc2cccc(C(=O)NCc3ccccc3)c2NC1=O (centres undefined)
IC50 (HeLa): 42 µg/mL (≈ 86.7 µM)
IC50 (A549): 45.3 µg/mL (≈ 93.5 µM)
IC50 [1]: 85 µg/mL (≈ 175 µM)
IC50 [2]: 48.5 µg/mL (≈ 100 µM)
IC50 (MCF7): 91.2 µg/mL (≈ 188 µM)

CC(C)(C(=O)NCc1ccccc1)C1C(=O)Nc2cccc(C(=O)Nc3cc(Cl)ccc3F)c2NC1=O (centres undefined)
IC50 (HeLa): 35.4 µg/mL (≈ 67.7 µM)
IC50 (A549): 63.3 µg/mL (≈ 121 µM)
IC50 [1]: 21.3 µg/mL (≈ 40.7 µM)
IC50 [2]: 19.3 µg/mL (≈ 36.9 µM)
IC50 (MCF7): 20.4 µg/mL (≈ 39 µM)

CC(C)(C(=O)NCc1ccccc1)C1C(=O)Nc2cccc(C(=O)Nc3ccccc3)c2NC1=O (centres undefined)
IC50 (HeLa): 41.9 µg/mL (≈ 89 µM)
IC50 (A549): 85.3 µg/mL (≈ 181 µM)
IC50 [1]: 26.6 µg/mL (≈ 56.5 µM)
IC50 [2]: 29.3 µg/mL (≈ 62.3 µM)
IC50 (MCF7): 21.3 µg/mL (≈ 45.3 µM)

CC(C)(C(=O)NCc1ccccc1)C1C(=O)Nc2cccc(C(=O)NCc3ccccn3)c2NC1=O (centres undefined)
IC50 (A549): > 100 µg/mL

CC(C)(C(=O)NCc1ccccc1)C1C(=O)Nc2cccc(C(=O)NCc3cc(F)ccc3F)c2NC1=O (centres undefined)
IC50 (HeLa): 25.1 µg/mL (≈ 48.2 µM)
IC50 (A549): 43.1 µg/mL (≈ 82.8 µM)
IC50 [1]: 80.1 µg/mL (≈ 154 µM)
IC50 [2]: 40.2 µg/mL (≈ 77.2 µM)
IC50 (MCF7): 74.8 µg/mL (≈ 144 µM)

CC(C)(C(=O)NCc1ccccc1)C1C(=O)Nc2cccc(C(=O)Nc3cccc(F)c3F)c2NC1=O (centres undefined)
IC50 (HeLa): 37.8 µg/mL (≈ 74.6 µM)
IC50 (A549): 80.4 µg/mL (≈ 159 µM)
IC50 [1]: 25 µg/mL (≈ 49.4 µM)
IC50 [2]: 32.9 µg/mL (≈ 65 µM)
IC50 (MCF7): 21 µg/mL (≈ 41.5 µM)

CC(C)(C(=O)NCc1ccccc1)C1C(=O)Nc2cccc(C(=O)Nc3ccc(F)c(F)c3F)c2NC1=O (centres undefined)
IC50 (A549): > 100 µg/mL

CC(C)(C(=O)NCc1ccccc1)C1C(=O)Nc2cccc(C(=O)Nc3cccc(Cl)c3)c2NC1=O (centres undefined)
IC50 (HeLa): 24 µg/mL (≈ 47.5 µM)
IC50 (A549): 56.2 µg/mL (≈ 111 µM)
IC50 [1]: 17.3 µg/mL (≈ 34.3 µM)
IC50 [2]: 17.1 µg/mL (≈ 33.9 µM)
IC50 (MCF7): 11.2 µg/mL (≈ 22.2 µM)

CC(C)(C(=O)NCc1ccccc1)C1C(=O)Nc2cccc(C(=O)NCc3ccc(F)c(Cl)c3)c2NC1=O (centres undefined)
IC50 (HeLa): 21.1 µg/mL (≈ 39.3 µM)
IC50 (A549): 68.1 µg/mL (≈ 127 µM)
IC50 [1]: 49.9 µg/mL (≈ 92.9 µM)
IC50 [2]: 66.8 µg/mL (≈ 124 µM)
IC50 (MCF7): 68.2 µg/mL (≈ 127 µM)

CC(C)(C(=O)NCc1ccccc1)C1C(=O)Nc2cccc(C(=O)NCc3c(F)ccc(F)c3F)c2NC1=O (centres undefined)
IC50 (A549): 97.7 µg/mL (≈ 181 µM)

Cc1ccc(CNC(=O)c2cccc3c2NC(=O)C(C(C)(C)C(=O)NCc2ccccc2)C(=O)N3)cc1Cl (centres undefined)
IC50 (HeLa): 16.7 µg/mL (≈ 31.3 µM)
IC50 (A549): 59.4 µg/mL (≈ 111 µM)
IC50 [1]: > 100 µg/mL
IC50 [2]: 58.3 µg/mL (≈ 109 µM)
IC50 (MCF7): 87 µg/mL (≈ 163 µM)

CC(C)(C(=O)NCc1ccccc1)C1C(=O)Nc2cccc(C(=O)Nc3ccccc3F)c2NC1=O (centres undefined)
IC50 (A549): 96.1 µg/mL (≈ 197 µM)
